Measurements as given in article PMC11303814 (Nature Communications, 2024).
Positions count from the first letter of the chain named. “Also recorded” adds a separate entry of the source.

Legend:
Format in all cases: cell-based
[1] = target: T1, rP2X7-R125A/Q143A (Rattus norvegicus, UniProt Q64663, Q143A/R125A); assay: TEVC deactivation time; settings: after 100 μM ATP or 10 μM BzATP
T1 sequence (Q64663 1-595 R125A/Q143A): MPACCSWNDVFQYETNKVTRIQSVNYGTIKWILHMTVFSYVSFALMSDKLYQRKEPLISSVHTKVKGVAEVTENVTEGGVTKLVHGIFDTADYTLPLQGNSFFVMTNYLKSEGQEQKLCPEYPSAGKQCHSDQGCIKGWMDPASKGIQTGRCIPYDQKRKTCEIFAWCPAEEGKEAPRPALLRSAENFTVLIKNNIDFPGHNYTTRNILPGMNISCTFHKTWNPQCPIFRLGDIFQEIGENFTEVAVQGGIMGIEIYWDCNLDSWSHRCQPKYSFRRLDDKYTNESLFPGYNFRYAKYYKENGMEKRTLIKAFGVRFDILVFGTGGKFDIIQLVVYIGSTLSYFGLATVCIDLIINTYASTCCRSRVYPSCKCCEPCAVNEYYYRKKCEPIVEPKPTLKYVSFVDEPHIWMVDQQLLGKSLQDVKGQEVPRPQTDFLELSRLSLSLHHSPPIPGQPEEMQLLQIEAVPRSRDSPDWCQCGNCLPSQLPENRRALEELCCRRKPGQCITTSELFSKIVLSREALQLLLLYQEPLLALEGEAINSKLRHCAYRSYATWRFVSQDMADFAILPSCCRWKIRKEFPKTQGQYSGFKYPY
Procedure, shortened: (§1)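 Xenopus oocytes injected with 50 nL of 10 ng/µL mutant rP2X7 mRNA, expressed ~20 h, clamped in pH 7.4 HEPES buffer with 0.1 mM flufenamic acid and EDTA. Currents were evoked by 100 µM ATP or 10 µM BzATP. τ is the time for current to return to 63% of baseline after agonist removal, from a one- or two-phase decay fit. Done in triplicate over first to third applications per oocyte; mean ± SD.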

[2] = target: T1, rP2X7-R125A/Q143A; assay: TEVC dose response; settings: read-out: EC50 (apparent affinity), mean ± SD, triplicate
Procedure, shortened: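 TEVC was run on Xenopus oocytes ~20 h after injection of wild-type or mutant rP2X7 mRNA, in pH 7.4 HEPES buffer with 0.1 mM flufenamic acid. Receptors were facilitated at 100 µM before recording. Dilution series: ATP 1.5 mM–2 µM (7 points), BzATP 300–0.14 µM (8 points). Responses were normalized to the largest concentration, fitted by nonlinear regression for EC50, and averaged across triplicates (mean ± SD).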

[3] = target: T2, rP2X7-Q143A (Rattus norvegicus, UniProt Q64663, Q143A); assay: TEVC deactivation time; settings: after 100 μM ATP or 10 μM BzATP
T2 sequence (Q64663 1-595 Q143A): T1 sequence (Q64663 1-595 R125A/Q143A) with A125R
Procedure, shortened: as §1

[4] = target: T3, rP2X7-R125A/Q143A/I214A (Rattus norvegicus, UniProt Q64663, I214A/Q143A/R125A); assay: TEVC deactivation time; settings: after 100 μM ATP or 100 μM BzATP
T3 sequence (Q64663 1-595 R125A/Q143A/I214A): T1 sequence (Q64663 1-595 R125A/Q143A) with I214A
Procedure, shortened: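 Triple-mutant rP2X7 was expressed ~20 h in Xenopus oocytes (50 nL of 10 ng/µL mRNA) and recorded by TEVC in pH 7.4 HEPES buffer containing flufenamic acid. Deactivation followed 100 µM ATP or 100 µM BzATP. τ is the time to 63% return to baseline after washout, from a one- or two-phase decay fit. Triplicate over first to third applications per oocyte; mean ± SD.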

[5] = target: T4, rP2X7 triple mutant (R125A/Q143A/I214A) (Rattus norvegicus, UniProt Q64663, I214A/Q143A/R125A); assay: TEVC efficacy experiments, triple mutant rP2X7 in oocytes; settings: identical concentrations
T4 sequence (Q64663 1-595 R125A/Q143A/I214A): T1 sequence (Q64663 1-595 R125A/Q143A) with I214A
Procedure, shortened: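 Oocytes expressing rP2X7 (~20 h after mRNA injection), TEVC in pH 7.4 HEPES/flufenamic acid buffer. Each oocyte first received 100 µM ATP as the normalization reference, then sequentially 50 µM ATP, 50 µM BzATP, 100 µM ATP and 100 µM BzATP, with buffer washout to baseline between applications. Normalized currents are from triplicates per concentration per construct; mean ± SD.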

**Q.** Which “deactivation lifetime τ” value [1] does the source give for `Nc1ncnc2c1ncn2[C@@H]1O[C@H](COP(=O)(O)OP(=O)(O)OP(=O)(O)O)[C@@H](O)[C@H]1O` [ATP] here?
**A.** 1.8 ± 0.1 s

**Q.** And the EC50 [2]?
**A.** 114 ± 30 µM

**Q.** And the “deactivation lifetime τ” value [3]?
**A.** 1.2 ± 0.1 s

**Q.** What about the “deactivation lifetime τ” value [4] of the same molecule?
**A.** 2.4 ± 0.8 s

**Q.** What about the “efficacy (agonist character, current amplitude)” value [5] of the same molecule?
**A.** equivalent agonists in terms of efficacy; also recorded: equal current amplitudes

**Q.** Which “deactivation lifetime τ” value [1] does the source give for BzATP here?
**A.** 2.5 ± 1.1 s

**Q.** And the EC50 [2]?
**A.** 18 ± 4 µM

**Q.** What about the “deactivation lifetime τ” value [3] of the same molecule?
**A.** 7.1 ± 0.6 s

**Q.** And the “deactivation lifetime τ” value [4]?
**A.** 3.7 ± 0.7 s

**Q.** And the “efficacy (agonist character, current amplitude)” value [5]?
**A.** equivalent agonists in terms of efficacy; also recorded: equal current amplitudes
